Calls of active or inactive are those of the source.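 Rule for the calls, unless noted: active = GFP response above 150% of the DMSO level; inconclusive = fewer than 70 events counted for a yeast strain; inactive = the rest.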
How the values were obtained:
[1] = RPL19A-GFP modulators, yeast TOR pathway, confirmation, cell-based, S. cerevisiae, flow cytometry, cherry picks, mother/daughter gates (AID 2270;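 active = GFP response below 50% of the DMSO control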); conditions: S. cerevisiae RPL19A-GFP strain, 3 h, at 10 µM, stronger effect = lower value, 100 = same GFP as DMSO wells
[2] = LAP4-GFP expression modulators in yeast, confirmation, cell-based, cherry picks, flow cytometry, mother/daughter gates (AID 2271;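 active = GFP response above 150% of the DMSO control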;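 note: ratio of sample to DMSO plate mean so 100% equals DMSO level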); conditions: S. cerevisiae LAP4-GFP strain, 3 h, at 10 µM, stronger effect = higher value, 100 means same as DMSO control
Summary of the method: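 Material: Alexa 633-stained baker's yeast GFP-fusion strain; Compound dosing: single test-compound dose, 10 µM final; Incubation: 30 °C, 3 h compound incubation, rotating; Detection: HT flow cytometry, GFP fluorescence channel; Control set: positive rapamycin (400 ng/mL), negative DMSO.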

[3] = modulators of MEP2-GFP levels in yeast, confirmation, S. cerevisiae, flow cytometry GFP, cherry picks (AID 2272;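 active = GFP response above 150% of the DMSO control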;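 note: ratio of well signal to plate DMSO mean so 100% equals DMSO level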); conditions: S. cerevisiae MEP2-GFP strain, 3 h, at 10 µM, stronger effect = higher value
[4] = AGP1-GFP expression modulators, hit retest, confirmation, cell-based, flow cytometry, S. cerevisiae, cherry picks (AID 2273);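 note: median GFP channel fluorescence over the whole cell population gate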; conditions: S. cerevisiae AGP1-GFP strain, 3 h, at 10 µM
[5] = modulators of CIT2-GFP expression in yeast, confirmation, S. cerevisiae, GFP fusion, cherry picks, mother/daughter gates (AID 2274); conditions: S. cerevisiae CIT2-GFP strain, flow cytometry, 3 h, at 10 µM, stronger effect = higher value
[6] = measured here: daughter cell gate
[7] = measured here: mother cell gate
[8] = measured here: daughter cell gate response
[9] = measured here: mother cell gate response

SMILES | GFP response vs DMSO [1] | GFP response vs DMSO [1, 6] | GFP response vs DMSO [1, 7] | GFP response relative to DMSO [2] | GFP response relative to DMSO [2, 8] | GFP response relative to DMSO [2, 9] | GFP response vs DMSO [3] | GFP response, % of DMSO [4] | GFP response, % of DMSO [5] | GFP response, % of DMSO [5, 6] | GFP response, % of DMSO [5, 7]
Fc1cccc(Cl)c1Cn1ncc2ccccc21 | 97.6% (inactive) | 96.1% | 96.3% | 102% (inactive) | 99.1% | 100% | 99% (inactive) | 101% (inactive) | 97.3% (inactive) | 97.4% | 96.8%
COC(=O)c1ccc(NC(=O)c2nc(S(=O)(=O)Cc3cccc(C)c3)ncc2Cl)cc1 | 98.4% (inactive) | 96.1% | 98.7% | 103% (inactive) | 102% | 106% | 100% (inactive) | 95.7% (inactive) | 88.7% (inactive) | 88.3% | 86.9%
Clc1ccc(-c2nnnn2-c2ccc(Cl)cc2)cc1 | 101% (inactive) | 102% | 100% | 97.7% (inactive) | 102% | 96.4% | 99.3% (inactive) | 95.9% (inactive) | 100% (inactive) | 101% | 99.3%
CCC(=O)c1ccc(N2CCN(C(=O)c3ccc(Br)cc3)CC2)c(F)c1 | 97.6% (inactive) | 97.6% | 94.4% | 115% (inactive) | 117% | 112% | 101% (inactive) | 96.1% (inactive) | 95.9% (inactive) | 97.4% | 93.2%
CCCc1[nH]nc2c1C(c1ccc(O)c(OC)c1)C(C#N)=C(N)O2 (configuration not stated) | 103% (inactive) | 101% | 103% | 92.6% (inactive) | 94.1% | 93.1% | 107% (inactive) | 97.6% (inactive) | 103% (inactive) | 101% | 103%
Cc1cccn2c(N)c(-c3ccccc3)nc12 | 97.4% (inactive) | 97.3% | 97.1% | 95.3% (inactive) | 96.5% | 90.6% | 106% (inactive) | 102% (inactive) | 104% (inactive) | 102% | 96.8%
Cc1ccc(/C=C2/NC(=O)N(Cc3ccccc3)C2=O)o1 | 98.4% (inactive) | 99.8% | 98.8% | 112% (inactive) | 110% | 113% | 101% (inactive) | 101% (inactive) | 103% (inactive) | 105% | 101%
CCCc1[nH]nc2c1C(c1cc(OC)cc(OC)c1)C(C#N)=C(N)O2 (configuration not stated) | 101% (inactive) | 99.8% | 101% | 103% (inactive) | 100% | 106% | 102% (inactive) | 100% (inactive) | 95.2% (inactive) | 93.2% | 95.5%
CC(=O)c1cc(NC(=O)c2ccc(C)cc2)c(=O)oc1C | 96.6% (inactive) | 97.5% | 96% | 105% (inactive) | 104% | 104% | 104% (inactive) | 94.3% (inactive) | 99.3% (inactive) | 100% | 96.8%
O=C(O)COc1c(-c2ccc(Cl)cc2)oc2ccccc2c1=O | 97% (inactive) | 95.4% | 97.9% | 99.2% (inactive) | 99.2% | 99.3% | 102% (inactive) | 96% (inactive) | 96.9% (inactive) | 97.2% | 96.1%
Cc1ccc(/C=N\NC(=O)c2cc(OCC(F)(F)F)ccc2OCC(F)(F)F)cc1 | 100% (inactive) | 101% | 100% | 91.5% (inactive) | 91.2% | 92.9% | 94.1% (inactive) | 102% (inactive) | 105% (inactive) | 108% | 106%
C[n+]1ccc(/C=C/c2c[nH]c3ccc(F)cc23)cc1 | 101% (inactive) | 99.5% | 102% | 113% (inactive) | 110% | 115% | 120% (inactive) | 104% (inactive) | 110% (inactive) | 108% | 112%
O=C(c1ccc2c(c1)OCO2)N1CCN(c2ccc(F)cc2)CC1 | 103% (inactive) | 101% | 102% | 90.2% (inactive) | 89.5% | 91.1% | 102% (inactive) | 98.5% (inactive) | 99.1% (inactive) | 96.5% | 99.8%
COc1ccc2c(/C=C/c3cc[n+](C)cc3)c[nH]c2c1 | 102% (inactive) | 106% | 101% | 144% (inactive) | 152% | 143% | 199% (active) | 100% (inactive) | 161% (active) | 169% | 157%
CCN(CC)CCN(C(=O)c1ccc2c(c1)CCCC2)c1nc2cc(OC)c(OC)cc2s1 | 94.1% (inactive) | 96% | 94.1% | 98.8% (inactive) | 99.3% | 95.6% | 97.5% (inactive) | 101% (inactive) | 99.3% (inactive) | 102% | 98%
COc1ccc(OC)c(CNC(=O)CCC(=O)N2Cc3cccc(OC)c3Oc3ncccc32)c1 | 102% (inactive) | 100% | 101% | 90.6% (inactive) | 94.2% | 95.2% | 105% (inactive) | 109% (inactive) | 102% (inactive) | 101% | 103%
CC1CCCN(CCCNC(=O)C2CCN(S(=O)(=O)N3CCC4(CC3)OCCO4)CC2)C1 (configuration not stated) | 96.4% (inactive) | 96.1% | 98.5% | 97.9% (inactive) | 97.6% | 96.1% | 96.2% (inactive) | 98.9% (inactive) | 105% (inactive) | 106% | 106%
O=C1Nc2ccccc2/C1=C\C(=O)c1ccccc1 | 99% (inactive) | 96.4% | 91.9% | 228% (active) | 180% | 236% | 128% (inactive) | 103% (inactive) | 109% (inactive) | 110% | 104%
N#C/C(=C\c1cccc(Oc2ccccc2)c1)C(=O)N1CCOCC1 | 97.8% (inactive) | 97.8% | 95.1% | 137% (inactive) | 128% | 141% | 98.8% (inactive) | 104% (inactive) | 90.9% (inactive) | 90.5% | 87.8%
CC[n+]1cc(C)ccc1/C=C/c1ccc(N(C)C)cc1 | 104% (inactive) | 106% | 103% | 134% (inactive) | 138% | 128% | 162% (inactive) | 104% (inactive) | 134% (inactive) | 141% | 126%
O=C(Nc1nc(-c2ccc(Cl)s2)cs1)c1cccs1 | 93.8% (inactive) | 91% | 93.7% | 113% (inactive) | 107% | 119% | 97.2% (inactive) | 98.8% (inactive) | 83.3% (inactive) | 85.2% | 82.6%
Clc1cnc(N/N=C/c2cccs2)c(Cl)c1 | 105% (inactive) | 100% | 103% | 178% (active) | 158% | 172% | 126% (inactive) | 98.2% (inactive) | 103% (inactive) | 110% | 97.1%
Cc1nn2c(N3CCOCC3)c3c(nc2c1-c1ccccc1)CCCC3 | 103% (inactive) | 102% | 102% | 101% (inactive) | 96% | 102% | 103% (inactive) | 103% (inactive) | 103% (inactive) | 101% | 102%
CCOC(=O)/C(=C\c1cn(C)c2ccccc12)[N+](=O)[O-] | 98.2% (inactive) | 93.4% | 93.6% | 204% (active) | 163% | 202% | 111% (inactive) | 84.2% (inactive) | 86.9% (inactive) | 88.1% | 76%
COc1ccc(OC)c(NC(=O)c2cccc3c2C(=O)N(C2CCCCC2)C3)c1 | 97.8% (inactive) | 98.4% | 98.4% | 92.8% (inactive) | 92.8% | 90.8% | 98.3% (inactive) | 97.8% (inactive) | 101% (inactive) | 103% | 98.5%
O=C(OCC(=O)N1CCN(C(=O)c2ccco2)CC1)c1cc(-c2ccccc2)nc2ccccc12 | 76.3% (inactive) | 66.6% | 70.5% | 161% (active) | 117% | 153% | 130% (inactive) | 136% (inactive) | 134% (inactive) | 114% | 130%
CC(=O)Oc1ccc(N2C(=O)C3C4C=CC(CO)(O4)C3C2=O)cc1 (configuration not stated) | 103% (inactive) | 104% | 97.8% | 120% (inactive) | 120% | 120% | 107% (inactive) | 101% (inactive) | 109% (inactive) | 112% | 104%
